Results: ChEMBL document CHEMBL4033772, “New Class of Antitrypanosomal Agents Based on Imidazopyridines” (ACS Med Chem Lett, 2017)
In brackets after ≈: the same amount, converted by molar mass. Activity calls are given as the source filed them. No cut-off for these calls is given here.

Legend:
[1] = Cytotoxicity against human CRL8155 cells after 48 hrs by Alamar Blue-based assay; assay type: cell-based; settings: CRL8155, 48 h
Summary of the method: (§1)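 Cytotoxicity tested against human lymphoblasts CRL-8155 and hepatocytes HepG2. Highest concentration tested was 50 µM.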

HepG2 = test: Cytotoxicity against human HepG2 cells after 48 hrs by Alamar Blue-based assay; assay type: cell-based; settings: HepG2, 48 h; summary of the method: as §1
Trypanosoma cruzi [2] = test: Antitrypanosomal activity against Trypanosoma cruzi Tulahuen amastigotes infected in mouse 3T3 cells after 6 days by beta galactosidase reporter asay; assay type: functional, cell-based; settings: NIH3T3, 144 h
[3] = system: Trypanosoma brucei brucei; test: Antitrypanosomal activity against Trypanosoma brucei brucei BF427 after 48 hrs by Alamar Blue-based assay; assay type: functional; settings: BF427, 48 h
Liver = test: Stability of the compound in mouse liver microsomes assessed as compound remaining by LC-MS/MS method; assay type: ADME, microsome
Summary of the method: (§2)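 Incubation with mouse liver microsomes, run in duplicate. Testosterone and dextromethorphan included as controls in each assay.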

[4] = Solubility of the compound in PBS at pH 7.4 at 50 uM after overnight incubation by LC-MS/MS method; assay type: physicochemical
Summary of the method: (§3)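 Solubility measured at pH 7.4, 6.5 and 2.0.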

[5] = Half life in mouse liver microsomes by LC-MS/MS method; assay type: ADME, microsome; summary of the method: as §2
[6] = Protein binding in Swiss Webster mouse plasma assessed as drug recovery at 2 uM by LC-MS/MS analysis; assay type: ADME, cell-free; settings: read-out: Drug recovery
Summary of the method: (§4)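 Plasma protein binding measured in 100% mouse plasma, giving % recovery and % fraction unbound. Propranolol control included in every experiment.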

[7] = Fraction unbound in Swiss Webster mouse plasma at 2 uM by LC-MS/MS analysis; assay type: ADME, cell-free; summary of the method: as §4
[8] = Solubility of the compound in HCl at pH 2.0 at 50 uM after overnight incubation by LC-MS/MS method; assay type: physicochemical; summary of the method: as §3
[9] = Solubility of the compound in PBS at pH 6.5 at 50 uM after overnight incubation by LC-MS/MS method; assay type: physicochemical; summary of the method: as §3
[10] = Drug level in Swiss Webster mouse brain at 5 mg/kg, ip after 1 hr by LC-MS/MS analysis; assay type: ADME, organism-based; settings: read-out: Drug uptake
Summary of the method: (§5)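 Mice in groups of three got a single 5 mg/kg ip dose. Animals were sacrificed 1 h postdose, and brain and plasma were collected for analysis. Brain:plasma ratio was calculated from the mean concentrations.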

[11] = Ratio of drug level in Swiss Webster mouse brain to plasma at 5 mg/kg, ip measured after 1 hr by LC-MS/MS analysis; assay type: ADME, organism-based; settings: read-out: BPR; summary of the method: as §5
[12] = Plasma concentration in Swiss Webster mouse at 5 mg/kg, ip after 1 hr by LC-MS/MS analysis; assay type: ADME, organism-based; summary of the method: as §5
[13] = Plasma concentration in BALB/c mouse subcutaneously infected with bioluminescent PpyRE9h expressing Trypanosoma cruzi Tulahuen tryptomastigotes at 50 mg/kg, po twice daily measured 6 hrs post seventh dose; assay type: ADME, organism-based
Summary of the method: (§6)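 Infected Balb/c mice on the twice-daily 50 mg/kg oral regimen. Tail blood collected at the 7th dose, immediately before and 1 h and 6 h after administration (n=3).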

[14] = Plasma concentration in BALB/c mouse subcutaneously infected with bioluminescent PpyRE9h expressing Trypanosoma cruzi Tulahuen […] at 50 mg/kg, po twice daily measured immediately before seventh dose
[15] = Cmax in Swiss Webster mouse at 50 mg/kg, po by LC-MS/MS analysis; assay type: ADME, organism-based; set-up: dose 50 mg/kg, route oral; settings: in vivo
Summary of the method: (§7)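 Oral single dose of 50 mg/kg to mice (n=3). Blood sampled at time points up to 24 h. Cmax and AUC reported as average ± SEM.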

[16] = Plasma concentration in BALB/c mouse subcutaneously infected with bioluminescent PpyRE9h expressing Trypanosoma cruzi Tulahuen […] at 50 mg/kg, po twice daily measured 1 hr post seventh dose; assay type: ADME, organism-based; summary of the method: as §6
Trypanosoma cruzi [17] = test: Antitrypanosomal activity against bioluminescent PpyRE9h expressing Trypanosoma cruzi Tulahuen […] infected subcutaneously in BALB/c mouse assessed as suppression of Trypanosoma cruzi infection at 50 mg/kg, po twice daily for 5 days measured after 6 weeks by IVIS imaging analysis; assay type: functional, organism-based
Summary of the method: (§8)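 Balb/c mice infected SC on day 0 with 2x10^4 T. cruzi Tulahuen trypomastigotes expressing red-shifted luciferase (PpyRE9h). Oral dosing at 50 mg/kg twice daily on days 7-11 post-infection. D-luciferin (120 mg/kg) injected SC, mice anesthetized and imaged by IVIS 10-15 min later, at time points out to 42 days. Mice observed for toxicity.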

[18] = AUC in Swiss Webster mouse at 50 mg/kg, po by LC-MS/MS analysis; assay type: ADME, organism-based; settings: in vivo; summary of the method: as §7
Mus musculus = test: Toxicity in BALB/c mouse infected with bioluminescent PpyRE9h expressing Trypanosoma cruzi Tulahuen […] at 50 mg/kg, po twice daily for 5 days measured after 6 weeks; assay type: organism-based; settings: in vivo, 1008 h; summary of the method: as §8
Trypanosoma cruzi [19] = test: Antitrypanosomal activity against bioluminescent PpyRE9h expressing Trypanosoma cruzi Tulahuen […] infected subcutaneously in BALB/c mouse assessed as suppression of Trypanosoma cruzi infection at 100 mg/kg, po qd administered for 5 days measured after 6 weeks by IVIS imaging analysis; assay type: functional, organism-based
[20] = Selectivity ratio of EC50 for Trypanosoma cruzi Tulahuen amastigotes to EC50 for Trypanosoma brucei brucei BF427; assay type: functional

Compound | EC50 [1] [nM] | EC50 (HepG2) [nM] | EC50 (Trypanosoma cruzi [2]) [nM] | EC90 (Trypanosoma cruzi [2]) [nM] | EC50 [3] [nM] | EC90 [3] [nM] | other results
O=C(Nc1ccn2cc(-c3ccc(F)c(F)c3)nc2c1)N1CCCCC1 | 47400 | > 50000 | 2840 | 4400 | 1200 | 1750 | –
Cn1nc(C(C)(C)C)cc1C(=O)Nc1cc2nc(-c3ccc(F)c(F)c3)cn2cn1 | 14500 | > 50000 | 170 | 640 | 6990 | > 20000 | Stability (Liver): 47.1%; solubility at 50 µM [4]: 2.7 µM (≈ 1.11 µg/mL); half-life [5]: 1 h; recovery at 2 µM [6]: 73.3%; fraction unbound at 2 µM [7]: 0.007; solubility at 50 µM [8]: 1.3 µM (≈ 0.534 µg/mL); solubility at 50 µM [9]: 7.6 µM (≈ 3.12 µg/mL)
O=C(Nc1ccn2cc(-c3nccs3)nc2c1)N1CC[C@H](F)C1 | > 50000 | > 50000 | > 20000 | > 20000 | > 20000 | > 20000 | –
O=C(Nc1ccn2cc(-c3cccc(F)c3F)nc2c1)N1CC[C@H](F)C1 | > 50000 | > 50000 | 940 | 1360 | 180 | 920 | Stability (Liver): 86.3%; solubility at 50 µM [4]: 6.4 µM (≈ 2.31 µg/mL); half-life [5]: > 1 h; recovery at 2 µM [6]: 68.4%; fraction unbound at 2 µM [7]: 0.026; solubility at 50 µM [8]: 53.1 µM (≈ 19.1 µg/mL); solubility at 50 µM [9]: 6.8 µM (≈ 2.45 µg/mL)
Cn1nc(C(C)(C)C)cc1C(=O)Nc1ccn2cc(-c3ccc(F)c(F)c3)nc2c1 | > 50000 | > 50000 | 570 | 1520 | 710 | > 20000 | –
CC(C)NCC(O)COc1cccc2ccccc12 (centres undefined) [PROPRANOLOL] | – | – | – | – | – | – | recovery at 2 µM [6]: 75.7%; fraction unbound at 2 µM [7]: 0.114
O=C(Nc1ccn2cc(-c3ccc(F)c(F)c3)nc2c1)N1CC[C@H](F)C1 | 35300 | > 50000 | 390 | 600 | 160 | 310 | Stability (Liver): 100%; solubility at 50 µM [4]: 32.8 µM (≈ 11.8 µg/mL); half-life [5]: > 1 h; recovery at 2 µM [6]: 64.5%; concentration at 1 h [10]: 0.55 µM; fraction unbound at 2 µM [7]: 0.04; Kp at 1 h [11]: 0.114; solubility at 50 µM [8]: 45.9 µM (≈ 16.5 µg/mL); solubility at 50 µM [9]: 49.9 µM (≈ 18 µg/mL); concentration at 1 h [12]: 4.84 µM
O=C(Nc1cc2nc(-c3ccc(F)c(F)c3)cn2cn1)N1CC[C@H](F)C1 | > 50000 | > 50000 | 90 | 150 | 20 | 50 | Stability (Liver): 96%; concentration at 6 h [13]: 5.8 µM; concentration at 0 hr [14]: 4.8 µM; solubility at 50 µM [4]: 2.1 µM (≈ 0.759 µg/mL); Cmax [15]: 5.7 µM; half-life [5]: > 1 h; recovery at 2 µM [6]: 56.1%; concentration at 1 h [10]: 1.12 µM; fraction unbound at 2 µM [7]: 0.099; Kp at 1 h [11]: 0.856; concentration at 1 h [16]: 9 µM; Activity (Trypanosoma cruzi [17]): Active; AUC [18]: 59.8 µM·h; solubility at 50 µM [8]: 1.6 µM (≈ 0.578 µg/mL); solubility at 50 µM [9]: 2.4 µM (≈ 0.867 µg/mL); Activity (Mus musculus): Non-Toxic; concentration at 1 h [12]: 1.31 µM
N=C(N)c1ccc(OCCCCCOc2ccc(C(=N)N)cc2)cc1 [PENTAMIDINE] | – | – | – | – | 2.16 | 6.13 | –
O=C(Nc1ccn2cc(-c3cccc(F)c3F)nc2c1)N1CCCC1 | > 50000 | > 50000 | 1020 | 1610 | 580 | 2760 | –
O=C(Nc1ccn2cc(-c3ccc(F)c(F)c3)nc2c1)c1cccnc1 | > 50000 | > 50000 | 6270 | > 20000 | 6300 | > 20000 | –
O=C(Cn1ccnc1[N+](=O)[O-])NCc1ccccc1 [BENZNIDAZOLE] | – | – | 690 | 1360 | – | – | Activity (Trypanosoma cruzi [19]): Active
COc1ccc2c(c1)[C@]13CCCC[C@@H]1[C@H](C2)N(C)CC3 [DEXTROMETHORPHAN] | – | – | – | – | – | – | half-life [5]: 0.0185 h
O=C(Nc1ccn2cc(-c3cccc(F)c3)nc2c1)N1CCCCC1 | > 50000 | > 50000 | 3100 | 4530 | 970 | 1480 | –
CCN(CC)CCCC(C)Nc1c2ccc(Cl)cc2nc2ccc(OC)cc12 (centres undefined) [QUINACRINE] | 4230 | – | – | – | – | – | –
O=C(Nc1ccc2nc(-c3ccc(F)c(F)c3)cn2c1)N1CC[C@H](F)C1 | > 50000 | > 50000 | 9940 | > 20000 | > 20000 | > 20000 | –
O=C(Nc1ccn2cc(-c3ccccc3)nc2c1)N1CCCC1 | 36000 | > 50000 | 4460 | 6440 | 2230 | 3270 | –
C[C@]12CC[C@H]3[C@@H](CCC4=CC(=O)CC[C@@]43C)[C@@H]1CC[C@@H]2O [TESTOSTERONE] | – | – | – | – | – | – | half-life [5]: 0.0947 h
O=C(Nc1ccn2cc(-c3ccccc3)nc2c1)N1CC[C@H](F)C1 | 44600 | > 50000 | 1080 | 1730 | 620 | 770 | –
O=C(Nc1ccn2cc(-c3ccc(F)c(F)c3)nc2c1)N1CCCC1 | > 50000 | > 50000 | 2240 | 2570 | 320 | 730 | Ratio EC50 [20]: 7
O=C(Nc1ccn2cc(-c3cccc(F)c3)nc2c1)N1CCCC1 | > 50000 | > 50000 | 2950 | 6010 | 730 | 880 | –
Cc1noc(C)c1C(=O)Nc1ccn2cc(-c3ccc(F)c(F)c3)nc2c1 | > 50000 | > 50000 | 9060 | > 20000 | > 20000 | > 20000 | –
O=C(Nc1ccn2cc(-c3cccc(F)c3F)nc2c1)N1CCCCC1 | > 50000 | > 50000 | 1000 | 1580 | 720 | 870 | –
O=C(Nc1ccn2cc(-c3ccc(F)c(F)c3)nc2n1)N1CC[C@H](F)C1 | > 50000 | > 50000 | 2530 | > 20000 | > 20000 | > 20000 | recovery at 2 µM [6]: 49%; fraction unbound at 2 µM [7]: 0.081; solubility at 50 µM [9]: 42 µM (≈ 15.2 µg/mL)
O=C(Nc1ccn2cc(-c3cccc(F)c3)nc2c1)N1CC[C@H](F)C1 | 29700 | > 50000 | 710 | 880 | 160 | 820 | Stability (Liver): 84.5%; solubility at 50 µM [4]: 49.7 µM (≈ 17 µg/mL); half-life [5]: > 1 h; recovery at 2 µM [6]: 68.5%; fraction unbound at 2 µM [7]: 0.03; solubility at 50 µM [8]: 52 µM (≈ 17.8 µg/mL); solubility at 50 µM [9]: 43.8 µM (≈ 15 µg/mL)
O=C(Nc1ccn2cc(-c3cccs3)nc2c1)N1CC[C@H](F)C1 | > 50000 | > 50000 | 2680 | 3920 | 1000 | 2670 | –
O=C(Nc1ccn2cc(-c3ccccc3)nc2c1)N1CCCCC1 | > 50000 | > 50000 | 2750 | 12300 | 2510 | 4200 | –
O=C(Nc1ccn2cc(-c3ccc(F)c(F)c3)nc2c1)c1cccnc1Cl | > 50000 | > 50000 | 7340 | > 20000 | > 20000 | > 20000 | –
